In ChEMBL document CHEMBL1765069, “Decahydroquinoline amides as highly selective CB2 agonists: role of selectivity on in vivo efficacy in a rodent model of analgesia” (Bioorg Med Chem Lett, 2011):
Where “and” joins values, the source holds several entries; their conditions need not be identical. Equal values may be shown once.

What was measured:
Cannabinoid receptor 2 [1] = biological target: T1, Cannabinoid receptor 2 (Homo sapiens, UniProt P34972); assay: Agonist activity at human CB2 receptor expressed in CHOK1 cells assessed as inhibition of forskolin-induced cAMP production treated 15 mins before forskolin challenge measured after 1 hr by HTRF assay; format: functional, cell-based, CHO-K1
T1 sequence (P34972 whole entry): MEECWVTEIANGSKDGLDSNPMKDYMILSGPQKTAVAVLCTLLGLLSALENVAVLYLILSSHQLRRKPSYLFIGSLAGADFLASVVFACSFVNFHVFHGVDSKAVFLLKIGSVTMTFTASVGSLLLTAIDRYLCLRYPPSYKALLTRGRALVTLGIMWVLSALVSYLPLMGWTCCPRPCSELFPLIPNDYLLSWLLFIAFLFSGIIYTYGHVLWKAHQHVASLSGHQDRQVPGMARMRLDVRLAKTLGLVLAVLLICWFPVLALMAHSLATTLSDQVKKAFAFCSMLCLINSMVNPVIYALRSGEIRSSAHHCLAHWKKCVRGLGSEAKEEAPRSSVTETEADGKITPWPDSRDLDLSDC
Summary of the method: (§1)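 CHO-K1 cells (1000 per well) expressing human or rat CB1 or CB2 were preincubated with compound for 15 min at room temperature. Forskolin was then added at its EC70 for 30 min at room temperature. cAMP was detected by HTRF (d2-cAMP plus anti-cAMP cryptate) after a final 1 h incubation at room temperature. Values are reported as IC50 with % Emax.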

Cannabinoid receptor 1 [2] = biological target: T2, Cannabinoid receptor 1 (Homo sapiens, UniProt P21554); assay: Agonist activity at human CB1 receptor expressed in CHOK1 cells assessed as inhibition of forskolin-induced cAMP production treated 15 mins before forskolin challenge measured after 1 hr by HTRF assay; format: functional, cell-based, CHO-K1; summary of the method: as §1
T2 sequence (P21554 whole entry): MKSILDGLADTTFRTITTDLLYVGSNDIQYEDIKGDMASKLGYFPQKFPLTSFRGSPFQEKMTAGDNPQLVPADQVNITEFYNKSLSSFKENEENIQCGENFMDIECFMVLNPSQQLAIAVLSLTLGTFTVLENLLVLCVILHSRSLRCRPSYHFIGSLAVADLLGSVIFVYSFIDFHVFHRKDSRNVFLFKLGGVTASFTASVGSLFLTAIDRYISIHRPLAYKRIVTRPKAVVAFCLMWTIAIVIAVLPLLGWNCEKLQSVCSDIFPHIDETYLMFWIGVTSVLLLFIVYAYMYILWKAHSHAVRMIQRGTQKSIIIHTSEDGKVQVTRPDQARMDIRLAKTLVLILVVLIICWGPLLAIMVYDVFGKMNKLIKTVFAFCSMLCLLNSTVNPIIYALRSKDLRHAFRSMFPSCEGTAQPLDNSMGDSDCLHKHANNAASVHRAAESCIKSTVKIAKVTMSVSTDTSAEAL

Cannabinoid receptor 2 [3] = biological target: T1, Cannabinoid receptor 2; assay: Agonist activity at human CB2 receptor expressed in CHOK1 cells assessed as inhibition of forskolin-induced cAMP production treated 15 mins before forskolin challenge measured after 1 hr by HTRF assay relative to control; format: functional, cell-based; conditions: CHO-K1
Summary of the method: (§2)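 CHO-K1 cells (1000 per well) expressing human or rat CB1 or CB2 were preincubated with compound at room temperature for 15 min. Forskolin at EC70 was then added for a further 30 min at room temperature. cAMP was read by HTRF (d2-cAMP plus anti-cAMP-cryptate, final 1 h at room temperature). IC50 and % Emax were reported.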

Cannabinoid receptor 1 [4] = biological target: T2, Cannabinoid receptor 1; assay: Agonist activity at human CB1 receptor expressed in CHOK1 cells assessed as inhibition of forskolin-induced cAMP production treated 15 mins before forskolin challenge measured after 1 hr by HTRF assay relative to control; format: functional, cell-based; conditions: CHO-K1; summary of the method: as §2

| SMILES | IC50 (Cannabinoid receptor 2 [1]) | IC50 (Cannabinoid receptor 1 [2]) [µM] | Emax (Cannabinoid receptor 2 [3]) [%] | Emax (Cannabinoid receptor 1 [4]) [%] |
| --- | --- | --- | --- | --- |
| O=C(c1cccc2[nH]ncc12)N1CCC(O)(c2ccccc2)[C@@H]2CCCC[C@@H]21 (single isomer, unassigned) [listing 1 of 2 here] | 1.6 nM | > 17 |  |  |
| CN1CCC(C(=O)N2CC[C@@](O)(c3ccccc3)[C@@H]3CCCC[C@@H]32)CC1 (racemic) | 395 nM | > 17 | 98 |  |
| O=C(c1csc(-c2ccncc2)n1)N1CCC(O)(c2ccccc2)[C@@H]2CCCC[C@@H]21 (single isomer, unassigned; form 2) [listing 1 of 2 here] | 7.9 nM | > 17 |  |  |
| CN1CCCCC1C(=O)N1CC[C@@](O)(c2ccccc2)[C@@H]2CCCC[C@@H]21 (mixture of isomers) | 56 nM | > 17 | 100 |  |
| O=C(c1cccc2[nH]ncc12)N1CCC(O)(c2ccccc2)[C@@H]2CCCC[C@@H]21 (some centres undefined) [listing 1 of 2 here] | 4.9 nM | 4.25 |  |  |
| O=C(c1ccon1)N1CC[C@@](O)(c2ccccc2)[C@@H]2CCCC[C@@H]21 (racemic) | 11 nM | > 17 | 102 |  |
| COc1ccc([C@@]2(O)CCN(C(=O)c3ccccc3)[C@H]3CCCC[C@@H]32)cc1 | 358 nM |  | 66 |  |
| O=C(c1ccccc1)N1CC[C@](O)(c2ccccn2)[C@H]2CCCC[C@@H]21 | 1360 nM |  | 65 |  |
| O=C(c1ccccc1)N1CC[C@](O)(c2cccc(C(F)(F)F)c2)[C@H]2CCCC[C@@H]21 | 810 nM |  | -16 |  |
| O=C(c1csc(-c2ccncc2)n1)N1CCC(O)(c2ccccc2)[C@@H]2CCCC[C@@H]21 (single isomer, unassigned; form 2) [listing 2 of 2 here] |  |  | 98 | 18 |
| O=C1CCC(C(=O)N2CC[C@@](O)(c3ccccc3)[C@@H]3CCCC[C@@H]32)N1 (mixture of isomers) | 193 nM | > 17 | 102 |  |
| O=C(c1ncccn1)N1CC[C@@](O)(c2ccccc2)[C@@H]2CCCC[C@@H]21 (racemic) | 29 nM | > 17 | 101 |  |
| O=C(c1csc(-c2ccncc2)n1)N1CCC(O)(c2ccccc2)[C@@H]2CCCC[C@@H]21 (single isomer, unassigned; form 4) [listing 1 of 2 here] |  |  | 19 | 46 |
| O=C(c1csc(-c2ccncc2)n1)N1CCC(O)(c2ccccc2)[C@@H]2CCCC[C@@H]21 (single isomer, unassigned; form 4) [listing 2 of 2 here] | > 17000 nM | 0.93 |  |  |
| CS(=O)(=O)c1cccc([C@@]2(O)CCN(C(=O)c3ccccc3)[C@H]3CCCC[C@@H]32)c1 | 338 nM |  | 52 |  |
| O=C(c1ccc(C(F)(F)F)nc1)N1CC[C@@](O)(c2ccccc2)[C@@H]2CCCC[C@@H]21 (racemic) | 12 nM | > 17 | 96 |  |
| O=C(c1ccncc1F)N1CC[C@@](O)(c2ccccc2)[C@@H]2CCCC[C@@H]21 (racemic) | 6.3 nM | > 17 | 99 |  |
| O=C(c1cccc2[nH]ncc12)N1CCC(O)(c2ccccc2)[C@@H]2CCCC[C@@H]21 (some centres undefined) [listing 2 of 2 here] |  |  | 100 | 95 |
| O=C(c1csc(-c2ccncc2)n1)N1CCC(O)(c2ccccc2)[C@@H]2CCCC[C@@H]21 (single isomer, unassigned; form 1) [listing 1 of 2 here] | 0.55 nM | > 17 |  |  |
| Cn1ccnc1C(=O)N1CC[C@@](O)(c2ccccc2)[C@@H]2CCCC[C@@H]21 (racemic) | 124 nM | > 17 | 100 |  |
| Cc1ccc(C(=O)N2CC[C@@](O)(c3ccccc3)[C@@H]3CCCC[C@@H]32)cn1 (racemic) |  |  | 99 |  |
| Cc1cccc(C(=O)N2CC[C@@](O)(c3ccccc3)[C@@H]3CCCC[C@@H]32)n1 (racemic) | 6.1 nM | > 17 | 99 |  |

| SMILES | IC50 (Cannabinoid receptor 2 [1]) | IC50 (Cannabinoid receptor 1 [2]) [µM] | Emax (Cannabinoid receptor 2 [3]) [%] | Emax (Cannabinoid receptor 1 [4]) [%] |
| --- | --- | --- | --- | --- |
| O=C(c1cc(-c2ccccc2F)n[nH]1)N1CC[C@](O)(c2ccccc2)[C@H]2CCCC[C@@H]21 | 1290 nM | > 17 |  |  |
| O=C(c1csc(-c2ccncc2)n1)N1CCC(O)(c2ccccc2)[C@@H]2CCCC[C@@H]21 (single isomer, unassigned; form 1) [listing 2 of 2 here] |  |  | 100 | 12 |
| O=C(C1CNCCN1)N1CC[C@@](O)(c2ccccc2)[C@@H]2CCCC[C@@H]21 (mixture of isomers) | 62 nM | > 17 | 91 |  |
| O=C([C@@H]1C[C@@H](O)CCN1)N1CC[C@@](O)(c2ccccc2)[C@@H]2CCCC[C@@H]21 (racemic) | 2180 nM | > 17 | 87 |  |
| O=C(c1cc(-c2ccccc2F)[nH]n1)N1CC[C@](O)(c2ccccc2)[C@H]2CCCC[C@@H]21 |  |  | 81 | 56 |
| CS(=O)(=O)c1ccc([C@@]2(O)CCN(C(=O)c3ccccc3)[C@H]3CCCC[C@@H]32)cc1 | 106 nM |  | 56 |  |
| O=C(c1ccncn1)N1CC[C@@](O)(c2ccccc2)[C@@H]2CCCC[C@@H]21 (racemic) | 140 nM | > 17 | 103 |  |
| O=C(c1cccc2[nH]ncc12)N1CCC(O)(c2ccccc2)[C@@H]2CCCC[C@@H]21 (single isomer, unassigned) [listing 2 of 2 here] |  |  | 100 | 28 |
| O=C(c1ccccc1)N1CC[C@](O)(c2ccc(Cl)cc2)[C@H]2CCCC[C@@H]21 | 155 nM |  | 88 |  |
| O=C(c1ccccc1)N1CC[C@](O)(c2cccc(Cl)c2)[C@H]2CCCC[C@@H]21 | 493 nM |  | 69 |  |
| O=C(c1cn(CC(F)(F)F)cn1)N1CC[C@@](O)(c2ccccc2)[C@@H]2CCCC[C@@H]21 (racemic) | 26 nM | > 17 | 104 |  |
| O=C(c1cscn1)N1CC[C@@](O)(c2ccccc2)[C@@H]2CCCC[C@@H]21 (racemic) | 41 nM | > 17 | 101 |  |
| O=C(c1ccc(OCC(F)(F)F)nc1)N1CC[C@@](O)(c2ccccc2)[C@@H]2CCCC[C@@H]21 (racemic) | 16 nM | > 17 | 100 |  |
| O=C(c1csc(-c2ccncc2)n1)N1CCC(O)(c2ccccc2)[C@@H]2CCCC[C@@H]21 (single isomer, unassigned; form 3) | 388 nM | > 17 |  |  |
| O=C(c1csc(-c2ccncc2)n1)N1CCC(O)(c2ccccc2)[C@@H]2CCCC[C@@H]21 (some centres undefined) | 5220 nM and 597 nM | > 17 |  |  |
| CN1CC(C(=O)N2CC[C@@](O)(c3ccccc3)[C@@H]3CCCC[C@@H]32)CCC1=O (mixture of isomers) | 135 nM | > 17 | 99 |  |
| O=C(c1nnc[nH]1)N1CC[C@@](O)(c2ccccc2)[C@@H]2CCCC[C@@H]21 (racemic) | 282 nM | > 17 | 101 |  |
| O=C(c1ccc(C2CC2)nc1)N1CC[C@@](O)(c2ccccc2)[C@@H]2CCCC[C@@H]21 (racemic) | 12 nM | > 17 | 96 |  |
| N#Cc1cccc([C@@]2(O)CCN(C(=O)c3ccccc3)[C@H]3CCCC[C@@H]32)c1 | 1050 nM |  | 85 |  |
| O=C1CC(C(=O)N2CC[C@@](O)(c3ccccc3)[C@@H]3CCCC[C@@H]32)CN1 (mixture of isomers) | 3470 nM | > 17 | 89 |  |
| O=C(c1ccccc1)N1CC[C@](O)(c2cccnc2)[C@H]2CCCC[C@@H]21 | 938 nM |  | 86 |  |
